Results taken from ChEMBL document CHEMBL2407036, “Flow Synthesis and Biological Studies of an Analgesic Adamantane Derivative That Inhibits P2X7-Evoked Glutamate Release” (ACS Med Chem Lett, 2013).
Calls of active or inactive are those of the source. The rule behind the calls is not given here.

Legend:
Mus musculus = experiment: Analgesic activity in Swiss albino mouse assessed as inhibition of acetic acid-induced abdominal contraction at 20 to 60 mg/kg, po measured after 30 mins; type: functional, organism-based; conditions: Abdominal cavity
[1] = target: T1, P2X purinoceptor 7 (Rattus norvegicus) (UniProt Q64663); experiment: Antagonist activity at P2X7 in Sprague-Dawley rat synaptosome assessed as inhibition of BzATP-induced [3H]D-aspartate efflux preincubated at 10 uM for 8 mins by liquid scintillation counting; conditions: Brain
T1 sequence (whole entry): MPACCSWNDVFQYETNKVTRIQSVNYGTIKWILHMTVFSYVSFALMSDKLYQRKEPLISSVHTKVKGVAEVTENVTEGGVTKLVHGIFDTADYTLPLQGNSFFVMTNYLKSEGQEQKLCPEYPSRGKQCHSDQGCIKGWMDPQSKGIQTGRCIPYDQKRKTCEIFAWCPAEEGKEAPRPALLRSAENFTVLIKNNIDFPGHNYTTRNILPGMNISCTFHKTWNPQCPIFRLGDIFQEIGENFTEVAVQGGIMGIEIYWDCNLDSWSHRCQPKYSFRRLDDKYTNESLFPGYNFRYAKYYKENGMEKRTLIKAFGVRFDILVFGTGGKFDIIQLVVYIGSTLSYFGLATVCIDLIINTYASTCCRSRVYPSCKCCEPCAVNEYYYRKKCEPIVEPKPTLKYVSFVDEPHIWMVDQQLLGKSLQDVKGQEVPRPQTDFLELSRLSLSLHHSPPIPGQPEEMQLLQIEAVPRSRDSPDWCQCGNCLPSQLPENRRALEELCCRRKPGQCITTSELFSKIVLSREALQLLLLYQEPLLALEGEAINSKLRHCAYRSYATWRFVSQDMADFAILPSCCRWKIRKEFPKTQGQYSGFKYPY
Outline: (§1)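 Purified rat cerebrocortical synaptosomes loaded with [3H]D-aspartate and superfused. 100 μM BzATP added for 120 s. Compound added 8 min before BzATP. Ca2+-free conditions used medium with 0.5 mM EGTA, added 18 min before BzATP. Log concentration–response for inhibition of evoked efflux. Mean ± SEM of 3−12 independent experiments in triplicate.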

[2] = target: T1, P2X purinoceptor 7 (Rattus norvegicus); experiment: Antagonist activity at P2X7 in Sprague-Dawley rat synaptosome assessed as inhibition of BzATP-induced [3H]D-aspartate efflux preincubated at 10 uM for 8 mins by liquid scintillation counting in absence of extracellular Ca2+; conditions: Brain; outline: as §1

Compound | inhibition (Mus musculus) | inhibition [1] | inhibition [2]
O=C(NC1(C(=O)NCCc2c[nH]cn2)C2CC3CC(C2)CC1C3)c1ccccc1 (stereo not drawn) | Active |  | 
Clc1cccc(-c2nnnn2Cc2cccnc2)c1Cl |  | Active | Active
